# Reference: ChEMBL document CHEMBL4257536, “Pharmacophore-based tailoring of biphenyl amide derivatives as selective 5-hydroxytryptamine 2B receptor antagonists” (Medchemcomm, 2018)
# Experiments:
# [1] = target: T1, 5-hydroxytryptamine receptor 2B (Homo sapiens, UniProt P41595); assay: Ratio of IC50 for antagonist activity at recombinant human 5-HT2B receptor in presence of human serum albumin to IC50 for antagonist activity at recombinant human 5-HT2B receptor in absence of human serum albumin
# In short: (§1)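 IC50 was measured in the CHO-K1/5-HT2B calcium-flux assay twice, once in buffer alone and once with 4% HSA added. The ratio compares the IC50 with HSA to the IC50 without it. Run in triplicate.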
# [2] = Apparent permeability across basolateral side to apical side in human Caco2 cells; format: ADME, cell-based; conditions: Caco-2
# [3] = tested on: HepG2; assay: Cytotoxicity against human HepG2 cells by MTT assay; format: cell-based
# [4] = target: T2, 5-hydroxytryptamine receptor 2C (Homo sapiens, UniProt P28335); assay: Displacement of [3H]LSD from human 5HT2C receptor expressed in HEKT cell membranes after 1.5 hrs by liquid scintillation counting method
# T2 sequence (P28335 whole entry): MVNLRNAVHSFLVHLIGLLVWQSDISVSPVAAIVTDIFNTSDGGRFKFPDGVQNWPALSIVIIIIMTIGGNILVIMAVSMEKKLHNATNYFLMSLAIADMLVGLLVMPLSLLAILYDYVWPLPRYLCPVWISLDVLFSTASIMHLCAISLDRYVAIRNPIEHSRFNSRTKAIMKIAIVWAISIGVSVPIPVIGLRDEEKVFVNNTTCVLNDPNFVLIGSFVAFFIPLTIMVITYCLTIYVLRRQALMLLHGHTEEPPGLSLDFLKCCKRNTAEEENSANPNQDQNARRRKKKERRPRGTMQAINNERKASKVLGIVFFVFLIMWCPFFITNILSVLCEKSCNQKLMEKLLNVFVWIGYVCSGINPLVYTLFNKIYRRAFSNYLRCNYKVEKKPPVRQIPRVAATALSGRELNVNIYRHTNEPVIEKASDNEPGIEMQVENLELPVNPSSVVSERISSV
# [5] = Apparent permeability across apical side to basolateral side in human Caco2 cells; format: ADME, cell-based; conditions: Caco-2
# [6] = target: 5-hydroxytryptamine receptor 1E (Homo sapiens, UniProt P28566); assay: Displacement of [3H]5-HT from human 5HT1E receptor expressed in HEKT cell membranes after 1.5 hrs by liquid scintillation counting method
# In short: (§2)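 Ki determination by radioligand displacement in triplicate. Reference radioligands: [3H]5-HT for 5-HT1E, [3H]8-OH-DPAT for 5-HT1A, [3H]GR127543 for 5-HT1B, [3H]LY278584 for 5-HT3.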
# [7] = target: T1, 5-hydroxytryptamine receptor 2B; assay: (§3) Antagonist activity at recombinant human 5-HT2B receptor expressed in CHOK1 cells assessed as inhibition of serotonin-induced calcium flux preincubated for 60 mins at 37 degC followed by incubation at room temperature for 15 mins and subsequent addition of serotonin and measured for 100 secs by fluorescence assay; format: functional, cell-based
# In short: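 5-HT2B antagonist IC50 came from a dose-response curve in a calcium-flux assay in the CHO-K1/5-HT2B cell line. Run in triplicate.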
# [8] = target: T1, 5-hydroxytryptamine receptor 2B; assay: as §3, with “secs in presence of human serum albumin” for “secs”; format: functional, cell-based; in short: as §1
# [9] = target: T1, 5-hydroxytryptamine receptor 2B; assay: as §3, with “flux at 1 to 10 uM” for “flux”, “assay relative to control” for “assay”; format: functional, cell-based
# In short: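 Calcium-flux functional assay in CHO-K1 cells stably expressing 5-HT2B. Compounds were screened at 10 μM and 1 μM, and the value is % inhibition of 5-HT2B activity. Run in triplicate.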
# [10] = target: 5-hydroxytryptamine receptor 1B (Homo sapiens, UniProt P28222); assay: Displacement of [3H]GR127543 from human 5HT1B receptor expressed in HEK cell membranes after 1.5 hrs by liquid scintillation counting method; in short: as §2
# [11] = target: 5-hydroxytryptamine receptor 2A (Homo sapiens, UniProt P28223); assay: Displacement of [3H]ketanserin from human 5HT2A receptor expressed in HEKT cell membranes after 1.5 hrs by liquid scintillation counting method; format: cell-based
# [12] = Metabolic stability in human plasma assessed as compound remaining measured after 120 mins; format: ADME, cell-free; conditions: read-out: Stability
# [13] = Half life in rat liver microsomes; format: ADME, microsome
# [14] = Half life of compound in fasted state simulated gastric fluid at pH 1.6; format: ADME
# [15] = target: T3, 5-hydroxytryptamine receptor 1A (Homo sapiens, UniProt P08908); assay: Displacement of [3H]8-OH-DPAT from human 5HT1A receptor expressed in CHO cell membranes after 1.5 hrs by liquid scintillation counting method; in short: as §2
# T3 sequence (P08908 whole entry): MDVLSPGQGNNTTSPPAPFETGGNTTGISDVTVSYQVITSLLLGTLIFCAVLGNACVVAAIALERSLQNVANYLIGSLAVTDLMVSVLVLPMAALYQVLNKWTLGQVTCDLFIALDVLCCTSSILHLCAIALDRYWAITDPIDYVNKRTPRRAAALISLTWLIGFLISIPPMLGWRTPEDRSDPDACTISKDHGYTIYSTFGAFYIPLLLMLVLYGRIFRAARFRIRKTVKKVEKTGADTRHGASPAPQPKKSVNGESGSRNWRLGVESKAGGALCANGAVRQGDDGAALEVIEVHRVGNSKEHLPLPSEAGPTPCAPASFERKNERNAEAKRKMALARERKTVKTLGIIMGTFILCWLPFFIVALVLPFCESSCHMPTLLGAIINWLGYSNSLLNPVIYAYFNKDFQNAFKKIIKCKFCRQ
# [16] = target: T4, 5-hydroxytryptamine receptor 3A (Homo sapiens, UniProt P46098); assay: Displacement of [3H]LY278584 from human 5HT3 receptor expressed in HEKT cell membranes after 1.5 hrs by liquid scintillation counting method
# T4 sequence (P46098 whole entry): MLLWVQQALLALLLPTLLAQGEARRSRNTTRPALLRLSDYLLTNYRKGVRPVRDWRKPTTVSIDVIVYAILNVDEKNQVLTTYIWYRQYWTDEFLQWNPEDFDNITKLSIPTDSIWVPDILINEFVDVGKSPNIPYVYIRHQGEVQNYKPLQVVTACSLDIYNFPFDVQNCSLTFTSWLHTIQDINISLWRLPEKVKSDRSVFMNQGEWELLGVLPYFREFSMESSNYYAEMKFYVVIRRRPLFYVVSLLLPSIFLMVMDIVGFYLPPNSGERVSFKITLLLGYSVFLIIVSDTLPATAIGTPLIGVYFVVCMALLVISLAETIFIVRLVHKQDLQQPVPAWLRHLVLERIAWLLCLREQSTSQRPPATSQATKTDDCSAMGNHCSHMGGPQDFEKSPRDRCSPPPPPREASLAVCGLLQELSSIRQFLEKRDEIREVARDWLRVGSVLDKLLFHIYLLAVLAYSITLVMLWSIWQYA
# [17] = target: T1, 5-hydroxytryptamine receptor 2B; assay: Displacement of [3H]LSD from human 5HT2B receptor expressed in HEK cells membranes after 1.5 hrs by liquid scintillation counting method; format: cell membranes
# [18] = Half life of compound in fasted state simulated intestinal fluid at pH 6.5; format: ADME
# [19] = species: Homo sapiens; assay: Selectivity ratio of Ki for human 5HT1B receptor to Ki for human 5HT2B receptor
# In short: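 Ki values from radioligand displacement run in triplicate, using [3H]GR127543 for 5-HT1B and [3H]LSD for 5-HT2B. The ratio compares the 5-HT1B Ki to the 5-HT2B Ki.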
# Chain of 5-hydroxytryptamine receptor 2A (P28223 whole entry): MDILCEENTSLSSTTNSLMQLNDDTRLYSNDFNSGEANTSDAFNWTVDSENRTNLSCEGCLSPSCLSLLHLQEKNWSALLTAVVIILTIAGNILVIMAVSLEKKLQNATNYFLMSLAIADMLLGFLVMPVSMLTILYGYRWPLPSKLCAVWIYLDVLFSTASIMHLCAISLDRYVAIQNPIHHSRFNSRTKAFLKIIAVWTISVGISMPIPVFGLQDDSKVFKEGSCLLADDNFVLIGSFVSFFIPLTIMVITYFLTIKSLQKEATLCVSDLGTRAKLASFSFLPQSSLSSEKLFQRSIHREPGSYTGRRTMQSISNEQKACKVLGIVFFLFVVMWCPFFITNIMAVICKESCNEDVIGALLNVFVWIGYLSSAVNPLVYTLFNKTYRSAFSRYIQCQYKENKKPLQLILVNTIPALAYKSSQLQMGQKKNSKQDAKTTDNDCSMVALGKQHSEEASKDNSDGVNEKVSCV
# Chain of 5-hydroxytryptamine receptor 1E (P28566 whole entry): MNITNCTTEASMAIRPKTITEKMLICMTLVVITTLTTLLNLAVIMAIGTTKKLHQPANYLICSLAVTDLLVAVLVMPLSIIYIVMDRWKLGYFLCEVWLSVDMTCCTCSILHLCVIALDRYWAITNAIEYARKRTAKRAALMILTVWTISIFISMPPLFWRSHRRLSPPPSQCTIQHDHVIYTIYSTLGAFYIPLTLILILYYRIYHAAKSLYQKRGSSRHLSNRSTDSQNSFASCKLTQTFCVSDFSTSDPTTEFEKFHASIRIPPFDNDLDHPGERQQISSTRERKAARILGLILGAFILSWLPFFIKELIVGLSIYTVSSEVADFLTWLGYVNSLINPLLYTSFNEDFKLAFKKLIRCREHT
# T1 sequence (P41595 whole entry): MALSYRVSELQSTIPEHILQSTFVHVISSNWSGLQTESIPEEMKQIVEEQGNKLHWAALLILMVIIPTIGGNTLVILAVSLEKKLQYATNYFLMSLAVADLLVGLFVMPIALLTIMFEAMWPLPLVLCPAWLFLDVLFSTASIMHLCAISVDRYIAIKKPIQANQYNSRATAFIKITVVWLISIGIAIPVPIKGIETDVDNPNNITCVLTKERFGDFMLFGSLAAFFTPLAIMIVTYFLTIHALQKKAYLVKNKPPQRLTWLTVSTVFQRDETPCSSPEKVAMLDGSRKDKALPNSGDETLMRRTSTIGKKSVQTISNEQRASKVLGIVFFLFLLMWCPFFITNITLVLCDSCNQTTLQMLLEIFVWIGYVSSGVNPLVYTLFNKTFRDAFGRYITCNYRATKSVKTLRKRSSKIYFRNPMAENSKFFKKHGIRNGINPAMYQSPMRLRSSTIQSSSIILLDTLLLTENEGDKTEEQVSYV
# Chain of 5-hydroxytryptamine receptor 1B (P28222 whole entry): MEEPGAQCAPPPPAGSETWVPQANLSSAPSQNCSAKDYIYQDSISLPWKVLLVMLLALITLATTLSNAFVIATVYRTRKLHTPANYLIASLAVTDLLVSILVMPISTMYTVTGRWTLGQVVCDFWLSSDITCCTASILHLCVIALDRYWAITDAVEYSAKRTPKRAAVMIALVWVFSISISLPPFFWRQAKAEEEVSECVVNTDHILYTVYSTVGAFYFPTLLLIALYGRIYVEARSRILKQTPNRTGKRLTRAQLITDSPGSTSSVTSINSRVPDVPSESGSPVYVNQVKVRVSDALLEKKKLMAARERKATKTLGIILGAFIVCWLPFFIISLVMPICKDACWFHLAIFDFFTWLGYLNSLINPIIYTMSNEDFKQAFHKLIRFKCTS
Structure (SMILES),Ratio IC50 [1],Ki [4] [nM],Ki [6] [nM],Ki [10] [nM],Ki [11] [nM],Ki [15] [nM],Ki [16] [nM],Ki [17] [nM],further results
O=C(c1ccc(-c2ccccc2)cc1)N1CCC(c2nc3ccccc3[nH]2)CC1,500,–,–,–,–,–,–,–,–
Cc1cc2c(cc1Cl)N(C(=O)Nc1ccnc3ccccc13)CC2,50,–,–,–,–,–,–,–,–
O=C(NCCc1c[nH]c2ccccc12)C1CCN(C(=O)c2ccc(-c3ccccc3)cc2)CC1,–,473,> 10000,3410,2460,603,> 10000,4.5,Papp B→A [2]: 32.8 ×10⁻⁶ cm/s; IC50 [3]: > 50000 nM; Papp A→B [5]: 16.3 ×10⁻⁶ cm/s; IC50 [7]: 14.1 nM; IC50 [8]: 18.7 nM; inhibition [9]: > 95%; remaining at 2 h [12]: 97.4%; half-life [13]: 2.98 h; half-life [14]: 4.32 h; half-life [18]: > 8.33 h
Cc1nc2sccn2c(=O)c1CCN1CCC(=C(c2ccc(F)cc2)c2ccc(F)cc2)CC1 [RITANSERIN],–,1.9,–,–,–,–,–,–,–
CC(C)c1cc(-c2ccc(F)c3ccccc23)nc(N)n1,27,–,–,–,–,–,–,–,–
O=C(NCc1ccccc1)C1CCN(C(=O)c2ccc(-c3ccccc3)cc2)CC1,–,986,> 10000,8590,6790,9390,> 10000,569,Ratio Ki [19]: 15
O=C(NCCc1c[nH]c2ccccc12)C1CCN(C(=O)c2ccccc2)CC1,–,749,> 10000,7600,5690,5400,> 10000,79.3,–
